HCV core dimer: blocks dimerization of HCV core protein; TR-FRET GST/Flag-core106 dimerization, 1536-well; inhibition, % at 5 µM; 0.33% of 300,000 active; AID 1899;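 active means inhibition above the mean of all tested compounds plus 3 SD, set per screening campaign, cut at about 45% in these data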
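Assay system: Tagged HCV core106 pair (GST and Flag) | Buffer or medium: KF-containing HEPES buffer, pH 7.45, DTT, CHAPS, BSA | Also added: Eu donor and XL665 acceptor anti-tag antibodies | Dosing: One concentration, 5 µM, in 0.5% DMSO | Timing: 4 h at 22.5 °C | Technique: TR-FRET 671 and 617 nm emission | Repeats: Singlicate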
ALR inh: inhibitors of human sulfhydryl oxidase ALR; P55789; 3.8% of 290,000 active; AID 485317; inhibition, % (concentration not given with the values); purified ALR, DTT oxidation, H2O2 HRP-luminol luminescence;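 active means mean replicate inhibition above about 79%, with every replicate also reaching it, limit read from the data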
HSF-1 act: increases HSF-1 driven luciferase reporter signal | NIH3T3-HGL HSF-1 luciferase reporter, MG132, 8 h; 100% = twice DMSO control signal | activation, % at 9 µM | 1.7% of 300,000 active;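 active means mean replicate activation of at least 50% with a set share of replicates each reaching 50%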;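 further: 0% = median of the neutral control wells and 100% = twice that signal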
PHOSPHO1 inh: PHOSPHO1 (human) inhibition | Q8TCT1 | inhibition, % at 13.3 µM | 1.1% of 290,000 active | recombinant PHOSPHO1, absorbance phosphatase assay; in the data active means inhibition above about 60%
Target sequence (Q8TCT1 whole entry, looked up): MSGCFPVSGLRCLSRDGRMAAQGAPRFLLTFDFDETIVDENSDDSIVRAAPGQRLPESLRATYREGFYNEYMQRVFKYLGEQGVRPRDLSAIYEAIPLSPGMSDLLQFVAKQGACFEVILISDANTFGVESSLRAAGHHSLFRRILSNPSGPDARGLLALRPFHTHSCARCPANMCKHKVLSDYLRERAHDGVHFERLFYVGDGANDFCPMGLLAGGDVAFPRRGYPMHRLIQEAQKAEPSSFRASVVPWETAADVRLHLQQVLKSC
HSF1 inh: HSF1 inhibition. activity change, negative = inhibition, % at 7.5 µM (by protocol). AID 2098. NIH3T3-HGL HSE-luciferase, MG132-induced, luminescence 8 h; active compounds read low. 0.77% of 300,000 active;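 active means more than half of replicate wells show activity change below -50%, luminescence cut by over half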;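 further: luciferase reports HSF-1 transcriptional activity via heat shock element; 0% = median of DMSO wells and -100% = zero luminescence signal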
AI-2 QS mod: modulates the Vibrio harveyi AI-2 quorum sensing system; Vibrio harveyi JMH597 AI-2 luminescence/OD600 ratio, 9 h; active compounds read low; strain lacks LuxN and CqsS sensors; 0 = neutral-control median; 0.4% of 300,000 active; activity change, % at 7.5 µM; in the data active means activity change below about -75%, passing the limit was not always enough;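 further: luminescence divided by OD600 gain over 9 h not by final OD600 alone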
An asterisk follows results filed as active; nt = no result given. Hits are enriched below; roughly 6.8% of the tested compounds scored in any of these assays.

SMILES | HCV core dimer | ALR inh | HSF-1 act | PHOSPHO1 inh | HSF1 inh | AI-2 QS mod
Cc1cccc(C)c1OCc1n[nH]c(=S)o1 | 5 | 29 | -8 | -7 | -3 | 16
CCC(C)(C)NC(=O)C1CCCN(S(=O)(=O)c2ccc3c(c2)CC(C)N3C(=O)C2CC2)C1 (stereo unspecified) | 1 | -5 | 4 | 63* | 4 | 20
O=C(COc1cccc([N+](=O)[O-])c1)N/N=C/c1ccco1 | 0 | -2 | -9 | 45 | -7 | 21
O=C(NC1CCSC1=O)c1ccc(Oc2ccc(F)cc2)nc1 (stereo unspecified) | 3 | -22 | -16 | -5 | -6 | 18
CC(=C/c1ccccc1)/C=N/NC(=O)c1cccs1 | 0 | -3 | 55* | 32 | 14 | -6
